Experiments:
[1] = biological target: T1, Tyrosine-protein kinase receptor UFO (Homo sapiens, UniProt P30530); test: Inhibition of AXL (unknown origin) by ELISA
T1 sequence (P30530 whole entry): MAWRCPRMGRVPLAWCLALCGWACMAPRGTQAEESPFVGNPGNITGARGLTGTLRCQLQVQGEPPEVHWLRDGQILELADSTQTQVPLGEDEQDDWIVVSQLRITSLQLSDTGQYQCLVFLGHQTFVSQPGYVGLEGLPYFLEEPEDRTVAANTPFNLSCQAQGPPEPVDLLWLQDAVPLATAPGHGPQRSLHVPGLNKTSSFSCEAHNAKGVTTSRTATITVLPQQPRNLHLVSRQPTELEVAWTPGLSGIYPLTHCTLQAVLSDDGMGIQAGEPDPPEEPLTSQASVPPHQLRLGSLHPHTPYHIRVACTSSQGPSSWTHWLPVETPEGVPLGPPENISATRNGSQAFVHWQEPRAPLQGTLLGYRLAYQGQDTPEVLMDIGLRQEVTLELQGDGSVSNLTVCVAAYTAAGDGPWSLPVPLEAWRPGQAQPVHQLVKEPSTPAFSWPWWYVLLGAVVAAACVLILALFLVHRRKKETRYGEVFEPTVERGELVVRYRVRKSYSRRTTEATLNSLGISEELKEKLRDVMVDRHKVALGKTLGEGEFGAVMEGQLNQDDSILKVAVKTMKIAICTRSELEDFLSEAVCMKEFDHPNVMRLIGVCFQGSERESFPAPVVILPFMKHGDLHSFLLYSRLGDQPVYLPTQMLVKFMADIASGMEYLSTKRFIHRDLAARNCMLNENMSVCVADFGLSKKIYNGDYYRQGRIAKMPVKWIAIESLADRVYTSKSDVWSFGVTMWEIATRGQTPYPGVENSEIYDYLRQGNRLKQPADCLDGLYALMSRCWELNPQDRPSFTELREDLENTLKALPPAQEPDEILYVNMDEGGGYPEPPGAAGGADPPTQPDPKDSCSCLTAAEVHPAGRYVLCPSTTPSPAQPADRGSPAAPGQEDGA

[2] = biological target: Hepatocyte growth factor receptor (Homo sapiens, UniProt P08581); test: Inhibition of c-MET (unknown origin) by ELISA
Hepatocyte growth factor receptor, sequence (P08581 whole entry): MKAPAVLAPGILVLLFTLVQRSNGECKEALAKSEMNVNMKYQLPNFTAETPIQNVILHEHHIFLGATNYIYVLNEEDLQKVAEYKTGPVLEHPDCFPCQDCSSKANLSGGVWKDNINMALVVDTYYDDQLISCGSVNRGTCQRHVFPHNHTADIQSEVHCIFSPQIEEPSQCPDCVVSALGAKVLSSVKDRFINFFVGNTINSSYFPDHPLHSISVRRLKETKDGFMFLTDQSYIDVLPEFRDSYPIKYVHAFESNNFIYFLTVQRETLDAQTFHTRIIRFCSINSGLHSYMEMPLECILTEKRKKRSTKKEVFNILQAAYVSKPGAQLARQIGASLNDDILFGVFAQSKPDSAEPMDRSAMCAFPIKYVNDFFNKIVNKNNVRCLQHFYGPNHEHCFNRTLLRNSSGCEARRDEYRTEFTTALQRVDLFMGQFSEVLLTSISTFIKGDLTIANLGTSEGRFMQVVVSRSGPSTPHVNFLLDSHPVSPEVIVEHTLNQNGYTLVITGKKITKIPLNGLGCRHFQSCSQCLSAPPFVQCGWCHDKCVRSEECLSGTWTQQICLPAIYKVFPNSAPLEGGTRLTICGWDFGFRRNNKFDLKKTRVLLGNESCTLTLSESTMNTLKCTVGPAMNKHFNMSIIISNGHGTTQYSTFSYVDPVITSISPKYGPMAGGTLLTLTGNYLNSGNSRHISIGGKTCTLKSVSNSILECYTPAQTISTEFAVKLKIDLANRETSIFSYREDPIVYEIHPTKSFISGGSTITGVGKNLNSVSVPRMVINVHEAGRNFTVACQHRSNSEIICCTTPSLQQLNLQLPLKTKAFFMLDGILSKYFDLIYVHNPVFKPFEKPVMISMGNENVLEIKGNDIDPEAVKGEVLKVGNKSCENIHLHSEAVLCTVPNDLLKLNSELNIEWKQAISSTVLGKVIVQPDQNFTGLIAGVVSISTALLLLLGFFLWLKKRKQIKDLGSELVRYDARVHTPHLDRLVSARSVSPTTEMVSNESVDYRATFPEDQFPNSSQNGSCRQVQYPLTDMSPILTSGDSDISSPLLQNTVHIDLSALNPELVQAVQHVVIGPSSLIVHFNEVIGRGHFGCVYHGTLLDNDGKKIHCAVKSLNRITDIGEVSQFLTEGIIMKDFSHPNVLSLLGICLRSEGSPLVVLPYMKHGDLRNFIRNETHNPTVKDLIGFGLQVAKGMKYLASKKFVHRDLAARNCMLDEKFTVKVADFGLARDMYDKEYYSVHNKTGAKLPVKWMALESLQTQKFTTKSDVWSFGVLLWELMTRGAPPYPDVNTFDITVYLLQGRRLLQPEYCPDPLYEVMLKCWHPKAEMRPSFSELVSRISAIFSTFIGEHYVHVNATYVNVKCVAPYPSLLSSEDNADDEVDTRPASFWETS

[3] = test system: MKN-45; test: Antiproliferative activity against human MKN-45 cells incubated for 72 hrs; assay type: functional, cell-based; details: MKN-45, 72 h
Outline: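 MKN-45 cells (MET-amplified gastric carcinoma) grown in the supplier-recommended medium and serum, seeded at low density and treated the next day across a concentration range for 72 h. Proliferation read by SRB or CCK-8. IC50 obtained from a four-parameter concentration-response fit; mean ± SD of two independent assays.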

[4] = Tmax in Sprague-Dawley rat at 3 mg/kg, po via gavage measured up to 24 hrs by LC-MS analysis; assay type: ADME, organism-based; details: in vivo
Outline: (§1)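 Male Sprague-Dawley rats (n = 3) dosed once by oral gavage at 3 mg/kg as a solution in 5% DMSO/95% (0.5% CMC-Na). Blood sampled at 0.25, 0.5, 1, 2, 4, 6, 8 and 24 h, kept on wet ice, serum separated by centrifugation and stored at -20 °C. Serum levels measured by LC-MS/MS; parameters reported as means.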

[5] = AUC (0 to infinity) in Sprague-Dawley rat at 3 mg/kg, po via gavage measured up to 24 hrs by LC-MS analysis; assay type: ADME, organism-based; set-up: route oral, dose 3 mg/kg, time <=24; details: in vivo; outline: as §1
[6] = Half life in Sprague-Dawley rat at 3 mg/kg, po via gavage measured up to 24 hrs by LC-MS analysis; assay type: ADME, organism-based; details: in vivo; outline: as §1
[7] = test system: BaF3; test: Antiproliferative activity against mouse BaF3 stably expressing human TEL-AXL incubated for 72 hrs; assay type: functional, cell-based; details: BaF3, 72 h
[8] = Cmax in Sprague-Dawley rat at 3 mg/kg, po via gavage measured up to 24 hrs by LC-MS analysis; assay type: ADME, organism-based; set-up: route oral, dose 3 mg/kg, time <=24; details: in vivo; outline: as §1

SMILES	IC50 [1]	IC50 [2]	IC50 [3]	Tmax [4]	AUC(0-inf) [5]	half-life [6]	IC50 [7]	Cmax [8]
Cc1cc(-c2cn(C)c3ncnc(N)c23)ccc1NC(=O)c1cn(CC2CCOCC2)cc(-c2ccc(F)cc2)c1=O	4 nM	33.8 nM	–	–	–	–	–	–
Nc1ncnc2[nH]cc(-c3cc(F)c(NC(=O)c4cn(CC5CCOCC5)cc(-c5ccc(F)cc5)c4=O)cc3F)c12	0.4 nM	1.7 nM	29.8 nM	0.83 h	385 ng·h/mL	1.37 h	< 1 nM	330 ng/mL
Cn1cc(-c2ccc(NC(=O)c3cn(CC4CCCCC4)cc(-c4ccc(F)cc4)c3=O)cc2)c2c(N)ncnc21	2.3 nM	4.8 nM	–	–	–	–	–	–
Cn1cc(-c2ccc(NC(=O)c3cn(CC4CCOCC4)cc(-c4ccc(F)cc4)c3=O)c(Cl)c2)c2c(N)ncnc21	3.7 nM	40.5 nM	–	–	–	–	–	–
Cn1cc(-c2cc(F)c(NC(=O)c3cn(CC4CCOCC4)cc(-c4ccc(F)cc4)c3=O)cc2F)c2c(N)ncnc21	0.5 nM	3.3 nM	53.7 nM	–	–	–	< 1 nM	–
Cn1cc(C(=O)Nc2ccc(-c3cn(C)c4ncnc(N)c34)cc2)c(=O)c(-c2ccc(F)cc2)c1	5 nM	24.5 nM	–	–	–	–	–	–
Cc1nc(N)c2c(-c3ccc(NC(=O)c4cn(CC5CCOCC5)cc(-c5ccc(F)cc5)c4=O)cc3)cn(C)c2n1	5.1 nM	159 nM	–	–	–	–	–	–
Cn1cc(-c2ccc(NC(=O)c3cn(C4CCOCC4)cc(-c4ccc(F)cc4)c3=O)cc2)c2c(N)ncnc21	1.1 nM	13.1 nM	–	–	–	–	–	–
COCCCn1cc(C(=O)Nc2ccc(-c3cn(C)c4ncnc(N)c34)cc2)c(=O)c(-c2ccc(F)cc2)c1	> 10 nM	16.7 nM	–	–	–	–	–	–
CCCn1cc(-c2ccc(NC(=O)c3cn(CC4CCOCC4)cc(-c4ccc(F)cc4)c3=O)cc2)c2c(N)ncnc21	1.8 nM	5.1 nM	–	–	–	–	–	–
Cn1cc(-c2ccc(NC(=O)c3cn(CC4CCOCC4)cc(-c4ccc(F)cc4)c3=O)c(F)c2)c2c(N)ncnc21	0.2 nM	7.3 nM	210 nM	–	–	–	< 1 nM	–
Cn1cc(-c2ccc(NC(=O)c3cn(CC4CCOCC4)cc(-c4ccc(F)cc4)c3=O)cc2F)c2c(N)ncnc21	0.8 nM	2.4 nM	93.7 nM	–	–	–	< 1 nM	–

The remaining lines, values ahead:

IC50 [1]	IC50 [2]	IC50 [3]	Tmax [4]	AUC(0-inf) [5]	half-life [6]	IC50 [7]	Cmax [8]	SMILES
2.8 nM	215 nM	–	–	–	–	–	–	CN(C)CCn1cc(-c2ccc(NC(=O)c3cn(CC4CCOCC4)cc(-c4ccc(F)cc4)c3=O)cc2)c2c(N)ncnc21
0.2 nM	4.4 nM	77.9 nM	–	–	–	< 1 nM	–	Nc1ncnc2[nH]cc(-c3ccc(NC(=O)c4cn(CC5CCOCC5)cc(-c5ccc(F)cc5)c4=O)cc3)c12
–	–	15 nM	–	–	–	–	–	C[C@@H](Oc1cc(-c2cnn(C3CCNCC3)c2)cnc1N)c1c(Cl)ccc(F)c1Cl [CRIZOTINIB]
0.4 nM	33.1 nM	826 nM	–	–	–	< 1 nM	–	Cn1cc(-c2ccc(NC(=O)c3cn(CC4CCOCC4)cc(-c4ccc(C(F)(F)F)cc4)c3=O)cc2)c2c(N)ncnc21
0.5 nM	18.4 nM	> 1000 nM	–	–	–	> 100 nM	–	CN(C)C(=O)Cn1cc(C(=O)Nc2ccc(-c3cn(C)c4ncnc(N)c34)cc2)c(=O)c(-c2ccc(F)cc2)c1
2.7 nM	17 nM	–	–	–	–	–	–	Nc1ncnc2c1c(-c1ccc(NC(=O)c3cn(CC4CCOCC4)cc(-c4ccc(F)cc4)c3=O)cc1)cn2CCN1CCOCC1
3 nM	95.4 nM	–	–	–	–	–	–	Cn1cc(-c2ccc(NC(=O)c3cn(CC4CCOCC4)cc(-c4cccc(F)c4)c3=O)cc2)c2c(N)ncnc21
1 nM	20.6 nM	318 nM	–	–	–	< 1 nM	–	Cn1cc(-c2ccc(NC(=O)c3cn(CC4CCOCC4)cc(-c4ccccc4)c3=O)cc2)c2c(N)ncnc21
0.1 nM	7.1 nM	248 nM	–	–	–	< 1 nM	–	Cn1cc(-c2ccc(NC(=O)c3cn(CC4CCOCC4)cc(-c4ccc(F)cc4)c3=O)cc2)c2c(N)ncnc21
0.8 nM	19.8 nM	501 nM	–	–	–	< 1 nM	–	Cn1cc(-c2ccc(NC(=O)c3cn(CC4CCOCC4)cc(-c4ccc(F)cc4F)c3=O)cc2)c2c(N)ncnc21
1.2 nM	3.1 nM	–	–	–	–	–	–	Cn1cc(-c2ccc(NC(=O)c3cn(CC4CCCO4)cc(-c4ccc(F)cc4)c3=O)cc2)c2c(N)ncnc21 (configuration not stated)
0.4 nM	18.4 nM	85.3 nM	–	–	–	< 1 nM	–	CC(C)n1cc(C(=O)Nc2ccc(-c3cn(C)c4ncnc(N)c34)cc2)c(=O)c(-c2ccc(F)cc2)c1
0.2 nM	12.3 nM	347 nM	–	–	–	< 1 nM	–	Cn1cc(-c2ccc(NC(=O)c3cn(CC4CCOCC4)cc(-c4ccc(Cl)cc4)c3=O)cc2)c2c(N)ncnc21
